Results as given in ChEMBL document CHEMBL2380244, “Optimized chemical probes for REV-ERBα” (J Med Chem, 2013).
pEC50, pIC50: −log10 of the molar value. Calls of active or inactive are those of the source. The rule behind the calls is not given here.

Assays:
[1] = molecular target: T1, Nuclear receptor subfamily 1 group D member 1 (Homo sapiens) (UniProt P20393); assay: Agonist activity at REV-ERBalpha in human U2OS cells assessed as delay of peak of second cycle at 20 uM by luciferase reporter gene assay relative to DMSO-treated control; type: cell-based
T1 sequence (whole entry): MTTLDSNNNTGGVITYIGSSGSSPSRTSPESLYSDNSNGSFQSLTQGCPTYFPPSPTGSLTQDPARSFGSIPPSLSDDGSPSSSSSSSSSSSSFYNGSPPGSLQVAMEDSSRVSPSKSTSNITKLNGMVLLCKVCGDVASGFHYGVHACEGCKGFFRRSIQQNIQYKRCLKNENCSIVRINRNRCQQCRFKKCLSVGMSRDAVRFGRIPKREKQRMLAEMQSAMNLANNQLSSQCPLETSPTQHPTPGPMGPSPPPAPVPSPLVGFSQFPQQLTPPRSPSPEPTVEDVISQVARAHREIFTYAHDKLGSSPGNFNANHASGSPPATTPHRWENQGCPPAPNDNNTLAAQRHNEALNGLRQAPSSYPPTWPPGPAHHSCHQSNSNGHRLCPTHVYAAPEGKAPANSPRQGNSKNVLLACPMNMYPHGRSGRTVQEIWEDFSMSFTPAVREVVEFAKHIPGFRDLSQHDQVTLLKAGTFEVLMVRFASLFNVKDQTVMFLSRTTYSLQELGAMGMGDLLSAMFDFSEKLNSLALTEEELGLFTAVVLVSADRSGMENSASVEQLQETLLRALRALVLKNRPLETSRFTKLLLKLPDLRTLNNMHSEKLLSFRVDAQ
Summary of the method: (§1)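 U2OS cells stably carrying a mouse Bmal1-promoter luciferase reporter (hygromycin-selected clone) seeded at confluence in 384-well format. Rhythms synchronized by media change and checked over 48 h. Compound added, then bioluminescence recorded in real time every 20 min for 72 h in a temperature-controlled luminometer. Cells then washed and recovery oscillations in full growth medium monitored as a toxicity counter-screen.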

[2] = molecular target: T1, Nuclear receptor subfamily 1 group D member 1 (Homo sapiens); assay: Agonist activity at REV-ERBalpha in human U2OS cells assessed as suppression of BMAL1 expression at 20 uM after 40 hrs by luciferase reporter gene assay relative to DMSO-treated control; type: cell-based; summary of the method: as §1
Homo sapiens = organism: Homo sapiens; assay: Selectivity ratio of IC50 for LXRalpha (unknown origin) to EC50 for biotinylated REV-ERBalpha (unknown origin)
[3] = molecular target: T2, Oxysterols receptor LXR-alpha (Homo sapiens, UniProt Q13133); assay: Binding affinity to LXRalpha (unknown origin) by radioligand displacement assay
T2 sequence (Q13133 whole entry): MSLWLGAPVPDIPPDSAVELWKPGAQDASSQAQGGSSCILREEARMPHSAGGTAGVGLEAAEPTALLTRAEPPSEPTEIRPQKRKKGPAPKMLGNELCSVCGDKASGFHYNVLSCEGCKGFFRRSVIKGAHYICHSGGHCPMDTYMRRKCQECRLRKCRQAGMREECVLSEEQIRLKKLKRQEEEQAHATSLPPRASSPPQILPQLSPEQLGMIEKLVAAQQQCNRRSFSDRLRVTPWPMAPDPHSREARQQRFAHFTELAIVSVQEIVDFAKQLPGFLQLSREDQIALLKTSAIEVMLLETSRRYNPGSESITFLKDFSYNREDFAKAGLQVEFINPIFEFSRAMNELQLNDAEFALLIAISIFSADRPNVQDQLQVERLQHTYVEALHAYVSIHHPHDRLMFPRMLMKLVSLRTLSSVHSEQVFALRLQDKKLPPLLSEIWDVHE

[4] = molecular target: T3, Nuclear receptor subfamily 1 group D member 1 (Homo sapiens, UniProt P20393); assay: Agonist activity at biotinylated REV-ERBalpha (unknown origin) assessed as increase in biotinylated NCOR peptide recruitment after 1 hr by FRET assay
T3 sequence (P20393 whole entry): T1 sequence (whole entry)
Summary of the method: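 TR-FRET: 20 nM biotinylated REV-ERBα pre-complexed with 10 nM APC-streptavidin, excess biotin added, then mixed with 20 nM biotinylated NCOR1 on 10 nM Eu-streptavidin. MOPS pH 7.5 buffer with NaF, CHAPS, BSA and 10 mM DTT. Added to compound (serial DMSO dilutions of 10 mM stocks), 1 h at RT, Eu/APC read. Data normalized to basal and minimal HTRF, fitted to a 4-parameter logistic.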

[5] = molecular target: T1, Nuclear receptor subfamily 1 group D member 1 (Homo sapiens); assay: Agonist activity at biotinylated REV-ERBalpha (unknown origin) assessed as biotinylated PGC1-beta peptide recruitment after 20 mins by Greiner assay
Summary of the method: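 Biotinylated peptides (final 20 nM) with Eu-W1024 streptavidin (final 20 nM), 20 min RT. Biotinylated REV-ERBα (20 nM) with APC-streptavidin (10 nM), 20 min RT, then 20-fold excess biotin, 15 min RT. Receptor solution added to peptide plates, Eu/APC TR-FRET read. Four wells per peptide averaged, with standard deviation.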

[6] = molecular target: T4, Oxysterols receptor LXR-alpha (Homo sapiens) (UniProt Q13133); assay: Agonist activity at LXRalpha in human THP1 cells assessed as upregulation of LPS-stimulated ABCA1 mRNA expression at 10 uM after 6 hrs by RT-qPCR analysis; type: cell-based; settings: THP-1
T4 sequence (whole entry): T2 sequence (Q13133 whole entry)
Summary of the method: (§2)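 THP-1 cells sub-cultured in RPMI1640 with 10% FBS, stimulated with LPS 10 μg/mL in presence of DMSO or compound at 10 μM. Transcript read-out by RT-qPCR, normalized to TATA box binding protein.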

[7] = molecular target: T1, Nuclear receptor subfamily 1 group D member 1 (Homo sapiens); assay: Agonist activity at REV-ERBalpha in human THP1 cells assessed as downregulation of LPS-stimulated IL-6 mRNA expression at 10 uM after 6 hrs by RT-qPCR analysis; type: cell-based; settings: THP-1; summary of the method: as §2
THP-1 = assay: Cytotoxicity against human THP1 cells assessed as cell viability measured ATP level at 10 uM after 6 hrs by celltiter-glo assay; type: cell-based; settings: thp-1, 6 h
Summary of the method: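 THP-1 cells incubated six hours with compound. CellTiter-Glo added for 15 min, then luminescence read.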

[8] = molecular target: T4, Oxysterols receptor LXR-alpha (Homo sapiens); assay: Agonist activity at LXRalpha in human THP1 cells assessed as effect on LPS-stimulated ABCA1 mRNA expression at 1 uM after 6 hrs by RT-qPCR analysis; type: cell-based; settings: THP-1
Summary of the method: (§3)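 THP-1 cells (RPMI1640 + 10% FBS, kept at 3×10^5–8×10^5 cells/mL) stimulated with LPS 10 mcg/mL with DMSO or compound at 1 μM, in triplicate. After six hours the cells were lysed and transcripts quantified by RT-qPCR against TATA box binding protein as housekeeping gene. Groups compared by one-way ANOVA with post-hoc Dunnett's.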

[9] = molecular target: T1, Nuclear receptor subfamily 1 group D member 1 (Homo sapiens); assay: Agonist activity at REV-ERBalpha in human THP1 cells assessed as downregulation of LPS-stimulated IL-6 mRNA expression at 1 uM after 6 hrs by RT-qPCR analysis; type: cell-based; settings: THP-1; summary of the method: as §3
[10] = molecular target: T1, Nuclear receptor subfamily 1 group D member 1 (Homo sapiens); assay: Agonist activity at REV-ERBalpha in human U2OS cells assessed as suppression of BMAL1 oscillation measured for 72 hrs by luciferase reporter gene assay; type: cell-based; summary of the method: as §1

Row | TIME [1] [h] | Activity [2] [%] | Ratio IC50/EC50 (Homo sapiens) | pIC50 [3] | pEC50 [4] | Activity [5] | Activity [6] | Activity [7] | Activity [8] | Activity [9] | Activity [10] | SMILES | Activity (THP-1)
1 | 0.8 | 41 | 130 | 4.60 | 6.70 |  |  |  |  |  |  | Cc1cccc(CN(Cc2cccnc2)Cc2ccc([N+](=O)[O-])s2)c1 | 
2 | 0 | 38 | 320 | 4.70 | 7.20 |  |  |  |  |  |  | O=[N+]([O-])c1ccc(CN(Cc2ccc(Cl)cc2)Cc2ccccc2F)s1 | 
3 | 0 | 6 | 10 | 5.30 | 6.30 | Dose-dependent effect | Active | Active |  |  |  | CC(C)(C)OC(=O)CN(Cc1ccc(Cl)cc1)Cc1ccc([N+](=O)[O-])s1 [GSK-4112] | 
4 |  |  | 40 | 4.80 | 6.40 |  |  |  |  |  |  | O=[N+]([O-])c1ccc(CN(Cc2cccnc2)Cc2cccc(C(F)(F)F)c2)s1 | 
5 | 0 | 16 | 130 | 4.49 | 6.60 |  |  |  |  |  |  | Cc1sc(CN(Cc2ccc(Cl)cc2)Cc2cccnc2)cc1Br | 
6 | 0 | 21 | 100 | 4.80 | 6.80 |  |  |  |  |  |  | CC(C)CCN(Cc1ccc(Cl)cc1)Cc1ccc([N+](=O)[O-])s1 | 
7 |  |  | 79 | 4.89 | 6.80 |  |  |  |  |  |  | O=[N+]([O-])c1ccc(CN(Cc2ccc(Cl)cc2)Cc2cccnc2)s1 | 
8 | 0 | 23 |  | 4.70 | 6.70 |  |  |  | inactive | Active |  | N#Cc1ccc(CN(Cc2ccc(Cl)cc2)Cc2cccnc2)s1 | Non-toxic
9 |  |  | 160 | 4.49 | 6.70 |  |  |  |  |  |  | COc1ccc(CN(Cc2cccnc2)Cc2ccc([N+](=O)[O-])s2)cc1 | 
10 | 0 | 37 | 79 | 4.80 | 6.70 |  |  |  | inactive | Active |  | N#Cc1ccc(CN(Cc2cccnc2)Cc2ccc(F)c(F)c2)s1 | Non-toxic
11 | 0 | 23 | 250 | 4.40 | 6.80 |  |  |  |  |  |  | Cc1ccc(CN(Cc2cccnc2)Cc2ccc([N+](=O)[O-])s2)cc1 | 
12 | 0 | 30 | 63 | 4.40 | 6.20 |  |  |  |  |  |  | Clc1ccc(CN(Cc2cccnc2)Cc2sccc2-n2cccc2)cc1 | 
13 | 1.3 | 14 |  |  |  | Dose-dependent effect |  |  |  |  |  | CCOC(=O)N1CCC(CN(Cc2ccc(Cl)cc2)Cc2ccc([N+](=O)[O-])s2)C1 (stereo unspecified) | 
14 | 0 | 21 | 1260 | 4.20 | 7.30 |  |  |  | inactive | Active | Dose-dependent effect | Cc1cc(Cl)ccc1CN(Cc1ccc(Cl)cc1)Cc1ccc([N+](=O)[O-])s1 | Non-toxic
15 | 0 | 37 | 160 | 4.49 | 6.70 |  |  |  |  |  |  | Cc1ccccc1CN(Cc1cccnc1)Cc1ccc([N+](=O)[O-])s1 | 
16 | 0 | 24 | 100 | 4.40 | 6.40 |  |  |  |  |  |  | Clc1ccc(CN(Cc2cccnc2)Cc2cc3ccccc3s2)cc1 | 
17 | 0 | 14 | 250 | 4.40 | 6.80 |  |  |  | inactive | Active |  | O=[N+]([O-])c1ccc(CN(Cc2ccc(F)cc2)Cc2cccnc2)s1 | Non-toxic
18 | 0.5 | 42 | 25 | 5.00 | 6.40 |  |  |  |  |  |  | COc1cccc(CN(Cc2cccnc2)Cc2ccc([N+](=O)[O-])s2)c1 | 
19 | 0 | 27 | 10 | 5.20 | 6.20 |  |  |  |  |  |  | N#Cc1ccc(CN(Cc2cccnc2)Cc2cc(F)ccc2F)s1 | 
20 |  |  |  |  | 6.70 |  |  |  |  |  |  | N#Cc1ccc(CN(Cc2ccc(F)cc2)Cc2cccnc2)s1 | 

Row | SMILES | TIME [1] [h] | Activity [2] [%] | Ratio IC50/EC50 (Homo sapiens) | pIC50 [3] | pEC50 [4] | Activity [5] | Activity [6] | Activity [7] | Activity [8] | Activity [9] | Activity [10] | Activity (THP-1)
21 | Clc1ccc(CN(Cc2cccnc2)Cc2ncc[nH]2)cc1 |  |  |  | < 4.00 | < 4.30 |  |  |  |  |  |  | 
22 | CCCCCNC(=O)N1CCC(CN(Cc2ccc(Cl)cc2)Cc2ccc([N+](=O)[O-])s2)C1 (stereo unspecified) [SR9011] | 1.3 | 20 |  |  | < 4.30 | Dose-dependent effect |  |  |  |  |  | 
23 | Clc1ccc(CN(Cc2cccnc2)Cc2nccs2)cc1 |  |  |  | 4.30 | < 4.30 |  |  |  |  |  |  | 
24 | COc1ccc(CN(Cc2cccnc2)Cc2ccc(C#N)s2)cc1 |  |  | > 160 | < 4.00 | 6.20 |  |  |  |  |  |  | 
25 | O=[N+]([O-])c1ccc(CN(Cc2ccccc2)Cc2ccc(Cl)cc2)s1 |  |  | > 1000 | < 4.00 | 7.00 |  |  |  |  |  |  | 
26 | N#Cc1ccc(CN(Cc2cccnc2)Cc2ccccc2F)s1 | 0 | 6 |  | 4.49 | < 4.30 |  |  |  |  |  |  | 
